Among the data in ChEMBL document CHEMBL2311406, “Structure-based design of high-affinity macrocyclic peptidomimetics to block the menin-mixed lineage leukemia 1 (MLL1) protein-protein interaction” (J Med Chem, 2013) are IC50, Ki and Kd values, retold here.

*1 amine or outer side, *2 acyl side, *3 side chain or, on linkers, in order; H or OH if unused. Where a SMILES comes first, the peptide text is derived from it. Bridges are numbered along the chain shown (N, C = ends). [ ]: non-standard residue; d: D form. The star is where a group is joined. 5FAM = O=C1OC2(c3ccc(O)cc3Oc3cc(O)ccc32)c2ccc(C(=O)*)cc21; Ala(indol-2-yl) = N[C@@H](Cc1cc2ccccc2[nH]1)C(=O)O; Phe(3-CF3) = N[C@@H](Cc1cccc(C(F)(F)F)c1)C(=O)O; Phe(3-Ph) = N[C@@H](Cc1cccc(-c2ccccc2)c1)C(=O)O; hhhhLys = O=C([C@H](CCCCCCCCN[*:3])N[*:1])[*:2]; X2 = CC(C)Cc1cccc(C[C@H](N[*:1])C(=O)[*:2])c1; Phe(3,5-F2) = N[C@@H](Cc1cc(F)cc(F)c1)C(=O)O; Phe(3-Cl) = N[C@@H](Cc1cccc(Cl)c1)C(=O)O; Phe(4-Cl) = N[C@@H](Cc1ccc(Cl)cc1)C(=O)O; NH(CH2)9CO = O=C(CCCCCCCCCN[*:1])[*:2]; Phe(2-Cl) = N[C@@H](Cc1ccccc1Cl)C(=O)O; Phe(3-F) = N[C@@H](Cc1cccc(F)c1)C(=O)O; Phe(3-Me) = Cc1cccc(C[C@H](N)C(=O)O)c1; Phe(4-F) = N[C@@H](Cc1ccc(F)cc1)C(=O)O; Phe(2-F) = N[C@@H](Cc1ccccc1F)C(=O)O; Cha = N[C@@H](CC1CCCCC1)C(=O)O; Ahp(2) = CCCCC[C@H](N)C(=O)O; hLys = NCCCCC[C@H](N)C(=O)O; AEEEA = NCCOCCOCCOCC(=O)O; Ac5c = NC1(C(=O)O)CCCC1; Abu = CC[C@H](N)C(=O)O; Ac4c = NC1(C(=O)O)CCC1; Ac3c = NC1(C(=O)O)CC1; Aib = CC(C)(N)C(=O)O

For the assay, the target named is T1, Menin (Homo sapiens, UniProt O00255).
T1 sequence (O00255 whole entry): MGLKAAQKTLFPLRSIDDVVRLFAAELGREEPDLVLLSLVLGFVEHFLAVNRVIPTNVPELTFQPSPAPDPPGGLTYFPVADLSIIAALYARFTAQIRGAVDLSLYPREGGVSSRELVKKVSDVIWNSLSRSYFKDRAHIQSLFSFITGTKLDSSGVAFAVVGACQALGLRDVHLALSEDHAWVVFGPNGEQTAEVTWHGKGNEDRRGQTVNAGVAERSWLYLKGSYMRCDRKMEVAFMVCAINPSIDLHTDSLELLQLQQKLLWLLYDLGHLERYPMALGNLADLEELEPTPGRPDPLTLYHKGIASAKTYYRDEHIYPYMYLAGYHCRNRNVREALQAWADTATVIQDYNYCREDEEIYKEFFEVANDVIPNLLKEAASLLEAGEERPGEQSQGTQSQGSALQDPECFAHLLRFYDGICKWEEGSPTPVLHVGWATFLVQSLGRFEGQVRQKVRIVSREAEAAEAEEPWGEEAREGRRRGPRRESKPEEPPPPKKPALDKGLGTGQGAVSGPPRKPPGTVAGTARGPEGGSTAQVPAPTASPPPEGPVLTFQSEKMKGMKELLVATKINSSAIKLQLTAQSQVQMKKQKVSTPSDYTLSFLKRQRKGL
In words: Binding affinity to menin (unknown origin) after 60 mins by fluorescence polarization assay. The method, boiled down:
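Competitive FP with fluorescein-labeled peptide tracers. Compound in DMSO (2% final) was added to a preincubated menin/tracer complex in 100 mM potassium phosphate pH 7.5 with 100 μg/mL bovine γ-globulin and 0.02% sodium azide. Menin/tracer/detergent were 30 nM/3 nM/0.005% Triton X-100 or 3 nM/2 nM/0.02% Tween-20. Ki was derived from the fitted IC50, probe Kd and assay concentrations.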
(In general: In fluorescence polarisation assays a small probe gives low polarisation when free and higher when bound to something large.)
`N=C(N)NCCC[C@@H]1NC(=O)C2(CCCC2)NC(=O)[C@@H]2CCCN2C(=O)[C@H](Cc2ccccc2)NC(=O)[C@@H](N)CCCCCCCCNC(=O)[C@@H]2CCCN2C1=O` (H-[hhhhLys]FP[Ac5c]RP; lactam 1-C) showed an IC50 of 6320 nM and a Ki of 1660 nM.
As to Ac-RFPARP-NH2, the IC50 was 9570 nM and affinity was put at a Ki of 2850 nM.
In the case of Ac-RWRFPARP-NH2, the IC50 was found to be 232 nM and the Ki came to 71.1 nM.
For `CC[C@@H]1NC(=O)[C@@H]2CCCN2C(=O)[C@H](Cc2ccccc2)NC(=O)[C@@H](N)CCCCCCCCNC(=O)[C@@H]2CCCN2C(=O)[C@H](CCCNC(=N)N)NC1=O` (H-[hhhhLys]FP[Abu]RP; lactam 1-C), in that order: 10700 nM and 3180 nM.
For `N=C(N)NCCC[C@@H]1NC(=O)C2(CCC2)NC(=O)[C@@H]2CCCN2C(=O)[C@H](Cc2ccccc2Cl)NC(=O)[C@@H](N)CCCCCCCCNC(=O)[C@@H]2CCCN2C1=O` (H-[hhhhLys][Phe(2-Cl)]P[Ac4c]RP; lactam 1-C), in that order: 112 nM and 30 nM.
Take `N=C(N)NCCC[C@H](NC(=O)COCCOCCOCCNC(=O)c1ccc2c(c1)C(=O)OC21c2ccc(O)cc2Oc2cc(O)ccc21)C(=O)N[C@@H](Cc1cc2ccccc2[nH]1)C(=O)N[C@H]1CCCCCCCCNC(=O)[C@@H]2CCCN2C(=O)[C@H](CCCNC(=N)N)NC(=O)C2(CCC2)NC(=O)[C@@H]2CCCN2C(=O)[C@H](Cc2cc(F)cc(F)c2)NC1=O` ({5FAM-AEEEA}-R[Ala(indol-2-yl)][hhhhLys][Phe(3,5-F2)]P[Ac4c]RP; lactam 3-C): the Kd was determined as 1.4 nM.
In the case of `C[C@@H]1NC(=O)[C@@H]2CCCN2C(=O)[C@H](Cc2ccccc2)NC(=O)[C@@H](N)CCCCCCCCNC(=O)[C@@H]2CCCN2C(=O)[C@H](CCCNC(=N)N)NC1=O` (H-[hhhhLys]FPARP; lactam 1-C), the IC50 turned out to be 665 nM and affinity was put at a Ki of 197 nM.
As for `CC1(C)NC(=O)[C@@H]2CCCN2C(=O)[C@H](Cc2ccccc2)NC(=O)[C@@H](N)CCCCCCCCNC(=O)[C@@H]2CCCN2C(=O)[C@H](CCCNC(=N)N)NC1=O` (H-[hhhhLys]FP[Aib]RP; lactam 1-C), the IC50 was found to be 226 nM and affinity was put at a Ki of 67 nM.
The matching figures for `C[C@@H]1NC(=O)[C@@H]2CCCN2C(=O)[C@H](Cc2ccccc2)NC(=O)CCCCCCCCCNC(=O)[C@@H]2CCCN2C(=O)[C@H](CCCNC(=N)N)NC1=O` (cyclo(ARP[NH(CH2)9CO]FP)): 6450 nM and 1840 nM.
The matching figures for `Cc1cccc(C[C@@H]2NC(=O)[C@@H](N)CCCCCCCCNC(=O)[C@@H]3CCCN3C(=O)[C@H](CCCNC(=N)N)NC(=O)C3(CCC3)NC(=O)[C@@H]3CCCN3C2=O)c1` (H-[hhhhLys][Phe(3-Me)]P[Ac4c]RP; lactam 1-C): 1150 nM and 332 nM.
For `N=C(N)NCCC[C@@H]1NC(=O)C2(CCC2)NC(=O)[C@@H]2CCCN2C(=O)[C@H](Cc2ccccc2F)NC(=O)[C@@H](N)CCCCCCCCNC(=O)[C@@H]2CCCN2C1=O` (H-[hhhhLys][Phe(2-F)]P[Ac4c]RP; lactam 1-C), in that order: 102 nM and 27.5 nM.
Regarding Ac-WRFPARP-NH2, the IC50 is 1060 nM and the Ki was 311 nM.
`N=C(N)NCCC[C@@H]1NC(=O)C2(CC2)NC(=O)[C@@H]2CCCN2C(=O)[C@H](Cc2ccccc2)NC(=O)[C@@H](N)CCCCCCCCNC(=O)[C@@H]2CCCN2C1=O` (H-[hhhhLys]FP[Ac3c]RP; lactam 1-C) came in with an IC50 of 194 nM and a Ki of 55.5 nM.
For `CCCCC[C@H](NC(=O)[C@H](Cc1c[nH]c2ccccc12)NC(=O)[C@H](CCCNC(=N)N)NC(C)=O)C(=O)N[C@@H](Cc1ccccc1)C(=O)N1CCC[C@H]1C(=O)N[C@@H](C)C(=O)N[C@@H](CCCNC(=N)N)C(=O)N1CCC[C@H]1C(=O)NCC` (Ac-RW[Ahp(2)]FPARP-NHEt), in that order: 7390 nM and 2170 nM.
The matching figures for `CC(C)Cc1cccc(C[C@@H]2NC(=O)[C@@H](N)CCCCCCCCNC(=O)[C@@H]3CCCN3C(=O)[C@H](CCCNC(=N)N)NC(=O)C3(CCC3)NC(=O)[C@@H]3CCCN3C2=O)c1` (H-[hhhhLys][X2]P[Ac4c]RP; lactam 1-C): 36000 nM and 11600 nM.
For `N=C(N)NCCC[C@@H]1NC(=O)C2(CCC2)NC(=O)[C@@H]2CCCN2C(=O)[C@H](Cc2ccc(Cl)cc2)NC(=O)[C@@H](N)CCCCCCCCNC(=O)[C@@H]2CCCN2C1=O` (H-[hhhhLys][Phe(4-Cl)]P[Ac4c]RP; lactam 1-C), in that order: 2010 nM and 549 nM.
`N=C(N)NCCC[C@@H]1NC(=O)C2(CCC2)NC(=O)[C@@H]2CCCN2C(=O)[C@H](CC2CCCCC2)NC(=O)[C@@H](N)CCCCCCCCNC(=O)[C@@H]2CCCN2C1=O` (H-[hhhhLys][Cha]P[Ac4c]RP; lactam 1-C) displayed an IC50 of 3330 nM and a Ki of 862 nM.
As for `N=C(N)NCCC[C@@H]1NC(=O)C2(CCC2)NC(=O)[C@@H]2CCCN2C(=O)[C@H](Cc2cccc(Cl)c2)NC(=O)[C@@H](N)CCCCCCCCNC(=O)[C@@H]2CCCN2C1=O` (H-[hhhhLys][Phe(3-Cl)]P[Ac4c]RP; lactam 1-C), the IC50 was 159 nM and the Ki was 44.6 nM.
The matching figures for `N=C(N)NCCC[C@@H]1NC(=O)C2(CCC2)NC(=O)[C@@H]2CCCN2C(=O)[C@H](Cc2ccc(F)cc2)NC(=O)[C@@H](N)CCCCCCCCNC(=O)[C@@H]2CCCN2C1=O` (H-[hhhhLys][Phe(4-F)]P[Ac4c]RP; lactam 1-C): 422 nM and 123 nM.
The matching figures for `CC(=O)N[C@@H](CCCNC(=N)N)C(=O)N[C@@H](Cc1c[nH]c2ccccc12)C(=O)N[C@H]1CCCCCCCCCNC(=O)[C@@H]2CCCN2C(=O)[C@H](CCCNC(=N)N)NC(=O)[C@H](C)NC(=O)[C@@H]2CCCN2C(=O)[C@H](Cc2ccccc2)NC1=O`: 144 nM and 42.5 nM.
For Ac-RWRFPARPGTGRR-NH2, in that order: 11.4 nM and 2.9 nM.
Molecule `CC(=O)N[C@@H](CCCNC(=N)N)C(=O)N[C@@H](Cc1c[nH]c2ccccc12)C(=O)N[C@H]1CCCCCNC(=O)[C@@H]2CCCN2C(=O)[C@H](CCCNC(=N)N)NC(=O)[C@H](C)NC(=O)[C@@H]2CCCN2C(=O)[C@H](Cc2ccccc2)NC1=O` (Ac-RW[hLys]FPARP; lactam 3-C) yielded an IC50 of 514 nM and an inhibitory constant (Ki) of 136 nM.
Turning to `CC(=O)N[C@@H](CCCNC(=N)N)C(=O)N[C@@H](Cc1c[nH]c2ccccc12)C(=O)N[C@H]1CCCCCCNC(=O)[C@@H]2CCCN2C(=O)[C@H](CCCNC(=N)N)NC(=O)[C@H](C)NC(=O)[C@@H]2CCCN2C(=O)[C@H](Cc2ccccc2)NC1=O`, the IC50 was found to be 63.3 nM and the inhibition constant (Ki) was 17.5 nM.
Regarding `CC(=O)N[C@@H](CCCNC(=N)N)C(=O)N[C@@H](Cc1c[nH]c2ccccc12)C(=O)N[C@H]1CCCCCCCCNC(=O)[C@@H]2CCCN2C(=O)[C@H](CCCNC(=N)N)NC(=O)[C@H](C)NC(=O)[C@@H]2CCCN2C(=O)[C@H](Cc2ccccc2)NC1=O` (Ac-RW[hhhhLys]FPARP; lactam 3-C), the IC50 amounted to 25 nM and the Ki was determined as 6.9 nM.
As to `N=C(N)NCCC[C@@H]1NC(=O)C2(CCC2)NC(=O)[C@@H]2CCCN2C(=O)[C@H](Cc2cccc(C(F)(F)F)c2)NC(=O)[C@@H](N)CCCCCCCCNC(=O)[C@@H]2CCCN2C1=O` (H-[hhhhLys][Phe(3-CF3)]P[Ac4c]RP; lactam 1-C), the IC50 is 2520 nM and affinity was put at a Ki of 725 nM.
The matching figures for `CC(=O)N[C@H]1CCCCCCCCNC(=O)[C@@H]2CCCN2C(=O)[C@H](CCCNC(=N)N)NC(=O)[C@H](C)NC(=O)[C@@H]2CCCN2C(=O)[C@H](Cc2ccccc2)NC1=O` (Ac-[hhhhLys]FPARP; lactam 1-C): 2160 nM and 586 nM.
The matching figures for `N=C(N)NCCC[C@@H]1NC(=O)C2(CCC2)NC(=O)[C@@H]2CCCN2C(=O)[C@H](Cc2cccc(-c3ccccc3)c2)NC(=O)[C@@H](N)CCCCCCCCNC(=O)[C@@H]2CCCN2C1=O` (H-[hhhhLys][Phe(3-Ph)]P[Ac4c]RP; lactam 1-C): 39400 nM and 14000 nM.
As to Ac-RWRFPAR-NH2, the IC50 was determined as 85300 nM and the Ki was found to be 25500 nM.
For `N=C(N)NCCC[C@@H]1NC(=O)C2(CCC2)NC(=O)[C@@H]2CCCN2C(=O)[C@H](Cc2cccc(F)c2)NC(=O)[C@@H](N)CCCCCCCCNC(=O)[C@@H]2CCCN2C1=O` (H-[hhhhLys][Phe(3-F)]P[Ac4c]RP; lactam 1-C), in that order: 25.1 nM and 6.8 nM.
For `CC(=O)N[C@@H](CCCNC(=N)N)C(=O)N[C@@H](Cc1c[nH]c2ccccc12)C(=O)N[C@H]1CCCCNC(=O)[C@@H]2CCCN2C(=O)[C@H](CCCNC(=N)N)NC(=O)[C@H](C)NC(=O)[C@@H]2CCCN2C(=O)[C@H](Cc2ccccc2)NC1=O` (Ac-RWKFPARP; lactam 3-C), in that order: 11000 nM and 3320 nM.

In general, IC50 refers to the concentration that gives 50% inhibition. A high value points to weaker potency. In general, Ki refers to the equilibrium dissociation constant of an inhibitor or competing ligand from its target. Lower therefore signals a stronger hold on the target. Usually Kd stands for the constant that tells how readily two partners part at equilibrium. A higher Kd goes with a looser complex.
